Compound activity deposited in PubChem by The Scripps Research Institute Molecular Screening Center.
mABHD4 FP: ABHD4 (mouse) inhibition, primary FP screen; inhibition, % at 8.92 µM; purified mABHD4, FP-Rh probe fluorescence polarization; 370,000 compounds, 0.54% hits; AID 720543; Q8VD66;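 active = inhibition exceeding the mean over every tested compound plus 3 SD, cut at about 30% in these data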;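 also: 0% = plate median of compound wells and 100% = S159A mutant with DMSO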
Target sequence (Q8VD66 whole entry, looked up): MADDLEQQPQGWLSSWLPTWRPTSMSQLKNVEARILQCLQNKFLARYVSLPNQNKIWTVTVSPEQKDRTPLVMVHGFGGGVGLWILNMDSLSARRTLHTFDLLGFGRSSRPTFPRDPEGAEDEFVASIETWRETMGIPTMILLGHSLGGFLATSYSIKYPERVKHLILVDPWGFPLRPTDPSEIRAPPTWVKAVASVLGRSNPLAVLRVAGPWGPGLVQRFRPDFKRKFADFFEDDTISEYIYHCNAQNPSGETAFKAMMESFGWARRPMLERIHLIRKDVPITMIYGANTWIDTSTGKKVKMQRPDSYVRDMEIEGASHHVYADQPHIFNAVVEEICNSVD
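Assay system: Wild-type mouse ABHD4 protein | Medium: HEPES pH 7.0 buffer, 150 mM NaCl, 0.01% Pluronic F-127 | Incubation: Enzyme–compound pre-incubation 45 min, then probe 60 min, both 25 °C | Technique: Fluorescence polarization with parallel and perpendicular emission, 525/598 nm | Evaluation: % inhibition of FP-Rh probe binding versus controls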
DDE Tn7 FP inh: disrupts Tn7 cyclic peptide binding to fibrin D-Dimer-E complex; 370,000 compounds, 0.13% hits; inhibition, % at 8.3 µM; AID 720508; FP displacement of FITC-Tn7 peptide from fibrin DD(E); 0% = median of compound wells per plate; P02675;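 active = inhibition above the mean of compounds falling within the control limits plus 3 SD of them, cut at about 14% in these data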;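 also: 0% = plate median of compound wells and 100% = 10 µM Aha-Tn7 peptide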
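Assay system: human fibrin DD(E). Input: DD(E) 2 µM final. Medium: Tris buffer with calcium and detergent, pH 7.8. Compound dosing: single point at 8.3 µM. Timing: 10 min plus 3 h, room temperature. Technique: fluorescence polarization of the labelled Tn7 tracer. Read-out: percent inhibition. Replicates: singlicate testing.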
HTRA1 inhibitor: inhibitors of human serine peptidase HTRA1; inhibition, % at 5.96 µM; 340,000 compounds, 0.5% hits; AID 504803; Q92743; recombinant HTRA1, FP-rhodamine activity-based probe, fluorescence polarization; in the data active = inhibition above about 36%;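 also: 0% = enzyme with DMSO and 100% = wells lacking enzyme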
SIAE inh: blocks human sialic acid acetylesterase | Q9HAT2 | SIAE FP-Rh probe binding, fluorescence polarization | inhibition, % at 9.66 µM | 370,000 compounds, 0.69% hits;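 active = inhibition above a cutoff: mean of compounds within the control limits plus 3 SD of those, cut at about 17% in these data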;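 also: 0% = plate median of compound wells and 100% = probe without SIAE protein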
TCR CD3 inh: inhibitors of human TCR-CD3 interaction | TAMRA-labeled TCR probe fluorescence, biochemical | inhibition, % at 9.4 µM | 360,000 compounds, 0.37% hits | AID 651800; in the data active = inhibition above about 19%;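 also: recombinant mutant TCR 2C K166C tagged with TAMRA read by polarization; 0% = receptor in buffer alone and 100% = receptor with positive control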
Tn6 DDE FP: inhibitors of Tn6 peptide binding to human fibrin DD(E); 370,000 compounds, 0.21% hits; Fibrin DD(E) TRITC-Tn6 fluorescence polarization displacement; P02675; inhibition, % at 8.3 µM;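 active = inhibition above a per-campaign cutoff: mean of compounds within control limits plus 3 SD, cut at about 15% in these data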;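 also: 0% = median of all compound wells on the plate and 100% = blocking peptide control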
mABHD4 conf: confirmation of mouse ABHD4 inhibitors. shares compounds with mABHD4 FP. purified mABHD4, FP-Rh probe fluorescence polarization. inhibition, % at 8.92 µM. 1,800 compounds, 55% hits;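 active = mean inhibition across replicates above the hit cutoff set in the primary screen, cut at about 30% in these data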;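 also: 0% = wild-type ABHD4 with DMSO and 100% = catalytically dead S159A mutant with DMSO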
* = called active by the depositor; · = no result shown. An excerpt weighted towards active compounds, which were near 1.8% of everything screened.

SMILES	mABHD4 FP	DDE Tn7 FP inh	HTRA1 inhibitor	SIAE inh	TCR CD3 inh	Tn6 DDE FP	mABHD4 conf
Nc1[nH]c(C(=O)c2ccccc2)c(-c2ccc3ccccc3c2)c1C(=O)NCc1ccc(F)cc1	0	7	·	-4	-5	8	·
COc1ccc(S[C@]2(C(=O)NCC(C)C)CC(=O)N[C@@H]2c2ccc(OC)cc2)cc1	2	-3	·	0	·	1	·
Cc1cc(N/N=C/c2cccc(F)c2)nc(NCc2ccccc2)n1	39*	-6	-25	-4	10	-2	39*
Cc1ccc(C)c(N=Nc2nc3ccccc3n2C)c1	13	4	11	9	5	-7	·
CC(CSc1nc2ccccc2s1)Cn1c(N2CCCC2)nc2c1c(=O)[nH]c(=O)n2C (stereo not drawn)	39*	-4	-12	4	-1	-4	42*
O=C(O)C1CCN(S(=O)(=O)c2ccc3[nH]ccc3c2)CC1	30*	0	1	0	0	-3	29
Cc1onc(-c2ccccc2Cl)c1C(=O)Nc1ccccc1	-7	13	-8	1	-6	-2	·
Cc1nn(-c2ccccc2)c2sc(C(=O)N3CCN(C(c4ccccc4)c4ccc(Cl)cc4)CC3)cc12 (stereo not drawn)	-2	-1	·	-3	·	7	·
C[C@@H](CO)N(Cc1cn(Cc2ccccc2)nn1)S(=O)(=O)c1ccc(F)cc1Br	3	-6	·	1	·	-6	·
CCC/C=N/Nc1nc2ccccc2s1	50*	-4	28	7	-9	-1	17
Cc1ccccc1OCC(=O)N/N=C1\CC(=O)CC(C)(C)C1	-6	2	3	4	7	-4	·
O=C(O)c1ccc(N/N=C/c2ccc(-c3ccc(Br)cc3)o2)cc1	42*	-7	16	3	4	4	84*
O=C(CSc1ccc(-c2ccco2)nn1)c1cccc([N+](=O)[O-])c1	31*	-8	18	11	16	1	0
O=C(CCc1ccccc1)N[C@H]1[C@@H](OC(=O)c2cnccn2)CCC[C@]12C(=O)N(Cc1ccccc1)c1ccccc12	0	-1	·	-7	·	-5	·
COc1ccc(/C=N/NC(=S)Nc2ccccc2[N+](=O)[O-])cc1O	44*	5	16	-1	8	-2	24
Cc1ccc(NC(=O)Cc2nnc(SCC(=O)Nc3nncs3)n2C)c(C)c1	7	4	-3	-2	3	-2	·
COc1ccc(OC)c(NC(=O)Nc2ccc(O)c3ccccc23)c1	33*	7	17	10	-7	-4	41*
COc1ccccc1CNc1nc(NCc2ccc(C(C)C)cc2)c2sccc2n1	36*	2	·	10	3	5	34*
O=S(=O)(Nc1cc(Sc2ncn[nH]2)c(O)c2ccccc12)c1ccccc1	21	1	·	9	2	1	·
O=C(COC(=O)c1cc(S(=O)(=O)N2CCCC2)ccc1O)Nc1ccc(SC(F)F)cc1	31*	5	-23	-20	2	2	17
O=C1/C(=C/c2ccco2)SC(=S)N1CCC(=O)N1CCCCC1CCO (stereo not drawn)	30*	0	27	3	1	-1	4
O=C1CC(Nc2ccc(N3CCOCC3)cc2)C(=O)N1CCc1ccccc1 (stereo not drawn)	33*	2	12	17	-1	5	4
[O-]/C(=C(\C(=S)Nc1cccc2ccccc12)[n+]1ccccc1)c1ccc(Cl)s1	18	0	-5	2	-5	3	·
N#CCC[C@H]1CC[C@]2(CCCN(C(=O)c3ccccc3)C2)O1	-13	0	·	-2	·	1	·
CCOc1cc(/C=N/NS(=O)(=O)c2ccccc2)ccc1OS(=O)(=O)c1ccc(C)cc1	-15	1	-27	-23	-7	3	·
SMILES	mABHD4 FP	DDE Tn7 FP inh	HTRA1 inhibitor	SIAE inh	TCR CD3 inh	Tn6 DDE FP	mABHD4 conf
Cc1cccc(OCCC(=O)Nc2ccc(N3CCOCC3)cc2N2CCOCC2)c1	35*	-8	1	-3	-1	3	-16
Cc1ccc(C(=O)O)cc1-c1ccc(/C=C2/NC(=O)N(c3ccccc3)C2=O)o1	46*	4	-5	-1	10	6	30*
Cc1cc(NN=Cc2ccccn2)nc2c(C)cccc12	2	1	·	1	-3	2	·
OC1C2(Cc3ccccc3)CN3CCN(C2)CC1(Cc1ccccc1)C3 (stereo not drawn)	-8	9	7	-2	0	-4	·
COC(=O)[C@@]12CCCCC3=C1N(CCC3)C(=O)[C@H]2CC(=O)NCCC(C)C	0	-4	·	2	·	0	·
COc1cc(CNc2ccc3[nH]c(=O)[nH]c3c2)cc(Cl)c1OCC(=O)NC(C)(C)C	40*	-2	13	5	6	9	36*
COc1ccc(-c2nnc(SCC(=O)N/N=C\C=C/c3ccco3)n2-c2ccc(C)cc2)cc1	-1	0	·	-7	·	-5	·
O=C(CCn1nnc(-c2cccs2)n1)NCc1ccco1	-3	-11	·	-6	·	-2	·
Cn1ccc2c(/C=C/c3ccc(F)cc3)cc3c(c21)C1CCC3C1 (stereo not drawn)	45*	6	·	6	-1	1	38*
COc1ccccc1CCn1cnc(-c2ccc(F)cc2F)c1CC(C)C	3	5	·	3	3	-6	·
O=C1NC(=O)/C(=C\c2ccc(O)cc2O)S1	30*	-7	17	-2	17	-5	3
CCC(C)Sc1cc(-c2nc3cc(C)ccn3c2NC2CCCCC2)ccc1OC (stereo not drawn)	31*	-8	0	0	-1	-6	67*
CCN1CCN(Cc2ccc(NC(=O)c3cccc(-c4ccc5nc(NC(=O)C6CC6)sc5n4)c3)cc2C(F)(F)F)CC1	-29	-6	·	-79	8	-12	·
CN(C)CCOc1ccc(-c2c(-c3ccsc3)sc3ccccc23)cc1	34*	-7	-21	16	-6	0	39*
CC(C)N1CC2(CC(c3ccccc3C(F)(F)F)=NO2)CN1C(=O)c1ccc(C(C)(C)C)cc1 (stereo not drawn)	53*	2	-27	-7	-5	0	43*
COc1ccc(C(=O)N/N=C/c2ccc(OC)c(CN3CCCc4ccccc43)c2)cc1	-5	4	-15	4	6	-5	·
